# Test results from paper PMC12569033 (Nature Communications, 2025).
# Entries after “also recorded” stand apart in the source; their conditions may differ.
# Tests used:
# [1] = tested on: dmIR wild-type (WT); assay: Cell-based dmIR activation; design: species or system Drosophila melanogaster; conditions: 10 min; for dmIR autophosphorylation, in words / Efficacy (signal in amplitude) relative to DILP5: dose response Fig. 1a; for Efficacy (signal in amplitude) relative to DILP5: of the efficacy/maximum of DILP5; for dmIR WT autophosphorylation on stimulation, in words: 100 nM, Fig. 2f, g
# [2] = biological target: near-full-length dmIR (residues 1–50, 151–1675, D1519N) (Drosophila melanogaster) (UniProt P09208); assay: cryo-EM structure
# [3] = tested on: dmIR Q1040A; assay: dmIR autophosphorylation assay, Q1040A mutant; assay type: cell-based, Drosophila melanogaster; conditions: 100 nM ligand, 10 min
# Summary of the method: (§1)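 Site-directed dmIR point mutants (C-terminal MYC tag) were transfected into 293FT cells alongside WT. After 1 day, cells were serum-starved 16–18 h, then treated 10 min with 100 nM DILP2 or DILP5. Lysates were blotted with anti-pY1150/1151 and anti-Myc. pY-dmIR was normalized to total dmIR and expressed relative to WT with the same ligand. Data are mean ± sem of ≥3 independent experiments, analysed by two-way ANOVA with Dunnett test versus WT.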
# [4] = tested on: dmIR F1044A; assay: dmIR autophosphorylation assay, F1044A mutant; assay type: cell-based, Drosophila melanogaster; conditions: 100 nM ligand, 10 min
# Summary of the method: as §1
# [5] = tested on: dmIR R848A; assay: dmIR autophosphorylation assay, R848A mutant; assay type: cell-based, Drosophila melanogaster; conditions: 100 nM ligand, 10 min
# Summary of the method: as §1
# [6] = tested on: dmIR R657A; assay: dmIR autophosphorylation assay, R657A mutant; assay type: cell-based, Drosophila melanogaster; conditions: 100 nM DILP5, 10 min
# Summary of the method: (§2)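 Full-length wDah dmIR with a C-terminal MYC tag, mutated by site-directed mutagenesis, was transiently transfected into 293FT cells. After 1 day, cells were serum-starved for 16–18 h, then exposed to 100 nM synthetic DILP for 10 min. Lysates were immunoblotted for pY1548/1549 and Myc, and pY signal was normalized to total dmIR relative to WT receiving the same treatment. Independent experiments were analysed by two-way ANOVA with Dunnett's test, mean ± sem.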
# [7] = tested on: dmIR Δ602–609; assay: dmIR autophosphorylation assay, Δ602–609 mutant; assay type: cell-based, Drosophila melanogaster; conditions: Δ602–609, 100 nM DILP5, 10 min
# Summary of the method: as §2
# [8] = tested on: dmIR V889R; assay: dmIR autophosphorylation assay, V889R mutant; assay type: cell-based, Drosophila melanogaster; conditions: 100 nM DILP5, 10 min
# Summary of the method: as §2
# [9] = tested on: dmIR S820R; assay: dmIR autophosphorylation assay, S820R mutant; assay type: cell-based, Drosophila melanogaster; conditions: 100 nM DILP5, 10 min
# Summary of the method: as §2
# [10] = tested on: dmIR D1251R; assay: dmIR autophosphorylation assay, D1251R mutant; assay type: cell-based, Drosophila melanogaster; conditions: 100 nM ligand, 10 min
# Summary of the method: as §2
# [11] = tested on: dmIR K1256A; assay: dmIR autophosphorylation assay, K1256A mutant; assay type: cell-based, Drosophila melanogaster; conditions: 100 nM ligand, 10 min
# Summary of the method: as §2
# [12] = tested on: Drosophila S2 cells; conditions: single peptide applied to cultured Drosophila S2 cells; cited from earlier work
# [13] = tested on: glycogen phosphorylase; sterile 20-like kinase; tramtrack; conditions: cited from earlier work
Molecule,"dmIR autophosphorylation, in words (Fig. 5f, g) ([1]; 1000 nM DILP1, 100 nM DILP5 or combination)","dmIR autophosphorylation, in words ([1]; 293FT)",Efficacy (signal in amplitude) relative to DILP5 ([1]; 293FT),stoichiometry N (DILP5 molecules per dmIR dimer) [2],"dmIR WT autophosphorylation on stimulation, in words ([1]; 293FT)",Concentration at which saturation of dmIR autophosphorylation is observed ([1]; 293FT) [nM],"Effect of receptor mutation on ligand-induced activation, in words [3]","Effect of receptor mutation on ligand-induced activation, in words [4]","Effect of receptor mutation on ligand-induced activation, in words [5]","Effect of receptor mutation on ligand-induced activation, in words [6]","Effect of receptor mutation on ligand-induced activation, in words [7]","Effect of receptor mutation on ligand-induced activation, in words [8]","Effect of receptor mutation on ligand-induced activation, in words [9]","Effect of receptor mutation on ligand-induced activation, in words [10]","Effect of receptor mutation on ligand-induced activation, in words [11]","Phosphorylation of Akt (pAkt), in words [12]","Protein phosphorylation changes, in words [13]"
Drosophila insulin-like peptide 1 [DILP1],lower levels of dmIR autophosphorylation compared to DILP5,lowest level of dmIR autophosphorylation; also recorded: lowest efficacy in activating dmIR,about 50%,,,,,,,,,,,,,,
Drosophila insulin-like peptide 5 (DILP5) (ligand),,,,3,,,,,,,,,,,,,
"Drosophila insulin-like peptide 5 (peptide, UniProt Q7KUD5 23-108, looked up) Insulin-like peptide 5: ANSLRACGPALMDMLRVACPNGFNSMFAKRGTLGLFDYEDHLADLDSSESHHMNSLSSIRRDFRGVVDSCCRKSCSFSTLRAYCDS",,increased dmIR autophosphorylation in a dose-dependent manner; also recorded: higher levels of dmIR autophosphorylation,,,significantly increased autophosphorylation of dmIR WT,300,reduced receptor autophosphorylation,reduced receptor autophosphorylation,reduced receptor autophosphorylation,impaired DILP5-induced activation of dmIR,impaired DILP5-induced activation of dmIR,modest but statistically significant reduction in dmIR phosphorylation,modest but statistically significant reduction in dmIR phosphorylation,defects in DILP5- or DILP2-dependent dmIR activation,defects in DILP5- or DILP2-dependent dmIR activation,robust and sustained phosphorylation of Akt (pAkt),increases the phosphorylation of sterile 20-like kinase and tramtrack
"Drosophila insulin-like peptide 2 (peptide, UniProt Q9VT51 27-137, looked up) Insulin-like peptide 2: TLCSEKLNEVLSMVCEEYNPVIPHKRAMPGADSDLDALNPLQFVQEFEEEDNSISEPLRSALFPGSYLGGVLNSLAEVRRRTRQRQGIVERCCKKSCDMKALREYCSVVRN",,less effective than DILP5,approximately 75%,,significantly increased autophosphorylation of dmIR WT,,reduced receptor autophosphorylation,reduced receptor autophosphorylation,reduced receptor autophosphorylation,,,,,defects in DILP5- or DILP2-dependent dmIR activation,defects in DILP5- or DILP2-dependent dmIR activation,only stimulates an early spike of pAkt,represses the phosphorylation of glycogen phosphorylase
